Assay outcomes: PubChem, several laboratories
NS3 helicase inh: HCV NS3 helicase inhibition; NS3 helicase DNA unwinding, Cy5 molecular beacon fluorescence; inhibition, % at 10.9 µM; actives 0.56% (n = 290,000); AID 1800;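 active = inhibition above the mean of all tested compounds plus 3 SD, set per campaign, cut at about 35% in these data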;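 note: 0% = DMSO wells and 100% = thioflavine S control wells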
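test system = hepatitis C virus NS3 helicase domain fragment enzyme | reagent = annealed dual-labelled DNA beacon duplex, ATP-started | times = 1 h at 25 °C | detection = Cy5 fluorescence, 0 and 60 min reads | read-out basis = percent inhibition from t60/t0 fluorescence ratio | control set = DMSO and thioflavine S | replication = one well per compound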
core dimer inh: blocks dimerization of HCV core protein; inhibition, % at 5 µM; actives 0.33% (n = 300,000); TR-FRET GST/Flag-core106 dimerization, 1536-well;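 active = inhibition above the mean of all tested compounds plus 3 SD, set per screening campaign, cut at about 45% in these data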
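Assay system: tagged HCV core106 pair (GST and Flag); medium: KF-containing HEPES buffer, pH 7.45, DTT, CHAPS, BSA; also added: Eu donor and XL665 acceptor anti-tag antibodies; dosing: 5 µM single dose; timing: compound-protein-antibody incubation 4 h at 22.5 °C; signal: TR-FRET 671 and 617 nm emission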
FID counter: displaces DNA intercalator in HCV helicase counter-screen | DNA fluorescent intercalator displacement, fluorescence | inhibition, % at 7.9 µM | actives 0.17% (n = 290,000) | AID 1845; in the data active = inhibition above about 37%;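 note: 0% = vehicle and 100% = reference compound; higher means more ethidium bromide displaced from hairpin DNA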
p-CIP stab down: compounds decreasing mouse p/CIP protein stability. F442A p/CIP-EGFP cells, EGFP fluorescence, 16 h. decrease of EGFP signal, % at 10 µM. actives 0.01% (n = 290,000). AID 1984;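 active = EGFP signal decrease of at least 30% at 10 µM or well 3 SD below plate mean, unless failing retest; inactive = the rest, including hits failing retest or dose response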
GPR7 antagonist: blocks human GPR7 receptor signaling. inhibition, % at 4.4 µM. actives 1.1% (n = 290,000). P48145. GPR7-expressing cells, fluorescence antagonist assay; in the data active = inhibition above about 16%, passing the limit was not always enough;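 note: cells stimulated with the agonist NPW; 0% = agonist with vehicle and 100% = vehicle without agonist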
Target sequence (P48145 whole entry, looked up): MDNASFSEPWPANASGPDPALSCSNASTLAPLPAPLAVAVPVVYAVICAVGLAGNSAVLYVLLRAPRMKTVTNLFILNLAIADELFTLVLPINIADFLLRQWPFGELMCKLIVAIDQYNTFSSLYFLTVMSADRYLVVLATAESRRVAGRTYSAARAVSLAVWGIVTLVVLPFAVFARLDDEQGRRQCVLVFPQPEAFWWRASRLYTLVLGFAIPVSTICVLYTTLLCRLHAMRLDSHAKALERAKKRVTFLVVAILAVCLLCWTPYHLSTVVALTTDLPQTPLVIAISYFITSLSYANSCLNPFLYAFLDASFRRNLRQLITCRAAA
* marks the source's active call; other numbers are inactive results; x = no result shown. In the library only some 1.9% were active in any assay of this set; here they are far more common.

SMILES	NS3 helicase inh	core dimer inh	FID counter	p-CIP stab down	GPR7 antagonist
CCOC(=O)c1ccc(N2C(=O)C3C(C2=O)C(C(=O)c2ccc(Cl)cc2)N2CCCC32)cc1 (configuration not stated)	29	74*	-18	-9	7
CC1(C)S[C@@H]2[C@H](NC(=O)COc3ccccc3)C(=O)N2C1C(=O)OCc1cc2ccccc2n1S(=O)(=O)c1ccccc1 (some centres not stated)	0	66*	-43	-8	0
NCCCNc1nc(N)c([N+](=O)[O-])c(NC2CCCCC2)n1	-50	0	7	6	17
COCCn1cnnc1SCC(=O)c1ccc(S(=O)(=O)N2CCCC2)cc1	-1	54*	-5	-5	-8
CCOC(=O)N1CCN(C(=O)CN(Cc2ccccc2)S(C)(=O)=O)CC1	8	5	-16	-11	-16
COc1cc(OC)cc(C(=O)N[C@H](C(=O)OCC(=O)Nc2cccc(F)c2)C(C)C)c1	-26	8	-13	-1	21*
CCC1Oc2ccc(C)cc2N(CC(=O)NCc2cc(OC)ccc2OC)C1=O (configuration not stated)	-5	-2	1	-12	-1
CN(C)CC(CCC(CN(C)C)C(=O)c1ccccc1)C(=O)c1ccccc1 (configuration not stated)	-37	x	10	-42	38*
Cn1cnnc1SCC(=O)Nc1cc(S(=O)(=O)N2CCCCC2)ccc1Cl	-7	-4	-15	1	7
CC1=Nc2cccc([N+](=O)[O-])c2NC(=O)C1	10	x	0	-4	-11
COc1ccc(CCN2CC(C(=O)NCCc3cccnc3)CCC2=O)cc1 (configuration not stated)	2	x	-13	-9	-6
Cc1ccccc1-n1ncc2c1CC(C)(C)CC2NC(=O)c1snnc1C (configuration not stated)	3	2	-41	-18	-4
Cc1c(Br)cc(C(=O)NCc2ccco2)c(C)c1C	18	48*	-12	-10	2
CN(Cc1nc(-c2cccs2)no1)CC(O)c1ccccc1 (configuration not stated)	0	-52	-9	1	-12
Oc1ccccc1/C=N/NC(=S)NC1CC2C=CC1C2 (configuration not stated)	27	-2	-2	-12	-19
CCCC(c1nnnn1C(C)(C)CC)N1CCN(C2CCCC2)CC1 (configuration not stated)	8	0	10	2	18*
CCn1c2ccccc2c2cc(CNCc3ccc(OC)cc3OC)ccc21	-63	-3	27	1	29*
COc1ccc(F)cc1C(=O)C1CCCN(Cc2cccn2-c2ccccn2)C1 (configuration not stated)	-8	3	5	-8	19*
COc1ccc(C2NC(=S)NC3=C2CCCC3=C2SCCS2)cc1 (configuration not stated)	8	48*	-23	-6	3
CCN(CC)S(=O)(=O)c1ccc(NN=C2CCN(C)CC2)c([N+](=O)[O-])c1	8	-1	2	9	-1
CC1CCCC(C)N1C(=O)CSc1ncccn1 (configuration not stated)	0	-13	-8	-19	-12
NC(=O)[C@@H]1CCCNc2c(I)cc([N+](=O)[O-])cc2C(=O)N[C@@H](CCCN=C(N)N)C(=O)N[C@@H](CCCN=C(N)N)C(=O)N1	-70	-9	47*	8	17
COc1ccc(CC(=O)NCC2CCCN(Cc3cc(OC)cc(OC)c3)C2)cc1 (configuration not stated)	5	-6	2	2	1
O=C1CCCCC1Sc1nnc(Cc2cccs2)n1CCc1ccccc1 (configuration not stated)	0	51*	-24	-5	7
Cn1cccc1CC(=O)NNC(=O)Nc1ccc(F)cc1	12	4	-12	-7	-5
SMILES	NS3 helicase inh	core dimer inh	FID counter	p-CIP stab down	GPR7 antagonist
Cc1cc(C)n2c(=O)c3ccc(Cl)cc3nc2c1C#N	-8	52*	-1	-5	-2
N#CCCn1c(SCC(=O)Nc2ccc(N3CCOCC3)cc2)nc2ccccc21	-1	4	-14	-6	3
Cc1cc(Cl)n2nc(C)c(-c3ccc(Cl)cc3)c2n1	-4	0	7	6	33*
COC(=O)Nc1ccc(S(=O)(=O)NNC(=O)c2c(O)c3ccccc3n(C)c2=O)cc1	10	-11	-4	-12	-3
COc1cccc(NC(=S)Nc2cc(C)cc(C)n2)c1	-3	86*	-9	-8	-8
C=CCC(C(=O)NC(C)c1ccccc1)C(=O)NC(C)c1ccccc1 (configuration not stated)	5	-8	-23	-8	-3
CCCCNC(=S)N1CCN(c2ccc(C(C)=O)cc2)CC1	2	2	-16	-3	19*
